Assay results reported in ChEMBL document CHEMBL1629691, “Intrapulmonary pharmacokinetics and pharmacodynamics of micafungin in adult lung transplant patients” (Antimicrob Agents Chemother, 2010).
Numbered stars: 1 amine (or outer) side, 2 acyl side, 3 side chain; on linkers, the order of the positions; unused ones are H or OH. Bridge positions count the residues as written; N and C are the ends. Square brackets hold non-standard residues; d marks the D form. Peptide text beside a SMILES is read from it. * marks the point of attachment. hTyr(3S-OH,4S-OH,3'-OSO3H) = N[C@H](C(=O)O)[C@H](O)[C@@H](O)c1ccc(O)c(OS(=O)(=O)O)c1; Orn(4R-OH,5R-OH) = O=C([C@H](C[C@@H](O)[C@@H](O)N[*:3])N[*:1])[*:2]; Pro(3S-OH,4S-Me) = C[C@H]1CN[C@H](C(=O)O)[C@H]1O; X1 = CCCCCOc1ccc(-c2cc(-c3ccc(C(=O)*)cc3)no2)cc1; Gln(3R-OH) = NC(=O)C[C@@H](O)[C@H](N)C(=O)O; Hyp = O=C(O)[C@@H]1C[C@@H](O)CN1

Legend:
[1] = Ratio of fCmax in lung transplant recipient invasive aspergillosis patient plasma to MIC90 for Aspergillus fumigatus; format: functional
[2] = Ratio of Cmax in lung transplant recipient invasive aspergillosis patient alveolar cell to MIC90 for Aspergillus fumigatus; format: functional, Pneumocyte
[3] = Cmax in lung transplant recipient invasive aspergillosis patient plasma at 150 mg, iv QD for 4 consecutive days by HPLC; format: ADME, organism-based; set-up: dose 150 mg, route intravenous; conditions: human
How it was run: (§1)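 150-mg IV dose; BAL at 3, 5, 8, 18 or 24 h after the dose, about 4 subjects per time group. Plasma, ELF and alveolar cell drug was measured by reversed-phase HPLC with UV detection. Values were averaged per time point. Cmax is the highest mean over the five groups; Tmax is the mean dose-to-BAL time of that group.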

[4] = Ratio of drug level in epithelial lining fluid to plasma in lung transplant recipient invasive aspergillosis patient at 150 mg, iv QD for 4 consecutive days measured after 3 hrs post last dose; format: ADME, organism-based; conditions: human
[5] = Elimination half life in lung transplant recipient invasive aspergillosis patient at 150 mg, iv QD for 4 consecutive days by HPLC; format: ADME, organism-based; conditions: human, in vivo, read-out: beta t1/2 (converted)
How it was run: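 Plasma micafungin was measured by HPLC after a 150-mg IV dose in lung transplant recipients. The terminal-phase half-life was derived by model-independent (noncompartmental) analysis of plasma concentrations.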

[6] = Drug level in alveolar cells of lung transplant recipient invasive aspergillosis patient at 150 mg, iv QD for 4 consecutive days measured after 5 hrs post last dose by HPLC; format: ADME, organism-based, Pneumocyte; conditions: human, read-out: Drug uptake
How it was run: (§2)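 150-mg IV micafungin, then bronchoscopy with BAL (20-ml saline aliquots) at the stated time after the dose. Blood was drawn in heparin at the same time. The BAL fluid was spun at 400 × g for 5 min at 4°C; supernatant and cell pellet were frozen at −80°C. Micafungin was measured by solid-phase extraction and C8 HPLC with UV detection at 271.5 nm, using anidulafungin as internal standard.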

[7] = Tmax in alveolar cells of lung transplant recipient invasive aspergillosis patient at 150 mg, iv QD for 4 consecutive days by HPLC; format: ADME, organism-based, Pneumocyte; conditions: human; how it was run: as §1
[8] = Ratio of drug level in alveolar cell to plasma of lung transplant recipient invasive aspergillosis patient at 150 mg, iv single dose measured after 5 hrs post dose; conditions: human, alveolar cells / plasma
[9] = Ratio of drug level in epithelial lining fluid to plasma in lung transplant recipient invasive aspergillosis patient at 150 mg, iv QD for 4 consecutive days measured after 8 hrs post last dose; format: ADME, organism-based; conditions: human
[10] = Tmax in lung transplant recipient invasive aspergillosis patient plasma at 150 mg, iv QD for 4 consecutive days by HPLC; format: ADME, organism-based; conditions: human; how it was run: as §1
[11] = Drug level in epithelial lining fluid of lung transplant recipient invasive aspergillosis patient at 150 mg, iv QD for 4 consecutive days measured after 3 hrs post last dose by HPLC; format: ADME, organism-based; conditions: human, read-out: Drug uptake; how it was run: as §2
[12] = Ratio of AUC (0 to 24 hrs) in lung transplant recipient invasive aspergillosis patient alveolar cell to MIC90 for Aspergillus fumigatus; format: functional, Pneumocyte
[13] = Drug level in lung transplant recipient invasive aspergillosis patient epithelial lining fluid at 150 mg, iv QD for 4 consecutive days measured after 18 hrs post last dose by HPLC; format: ADME, organism-based; conditions: human, read-out: Drug uptake; how it was run: as §2
[14] = Drug level in lung transplant recipient invasive aspergillosis patient plasma at 150 mg, iv QD for 4 consecutive days measured after 5 hrs post last dose by HPLC; format: ADME, organism-based; conditions: human, read-out: Drug uptake; how it was run: as §2
[15] = Drug level in alveolar cells of lung transplant recipient invasive aspergillosis patient at 150 mg, iv QD for 4 consecutive days measured after 8 hrs post last dose by HPLC; format: ADME, organism-based, Pneumocyte; conditions: human, read-out: Drug uptake; how it was run: as §2
[16] = Drug level in alveolar cells of lung transplant recipient invasive aspergillosis patient at 150 mg, iv single dose measured after 5 hrs post dose by HPLC; conditions: human, read-out: Drug uptake
[17] = AUC (0 to 24 hrs) in alveolar cell of lung transplant recipient invasive aspergillosis patient plasma at 150 mg, iv administered as single dose; format: ADME, organism-based, Pneumocyte; set-up: time < 24 hr, dose 150 mg, route intravenous; conditions: human, alveolar cells
How it was run: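 Single 150-mg IV dose in adult lung transplant recipients. Plasma, ELF (epithelial lining fluid) and alveolar cell concentrations were measured by HPLC at the time of bronchoscopy. AUC0-24 came from a population model: a linear four-compartment model fit to all compartments, with the plasma two-compartment model used for the plasma profile.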

[18] = Ratio of drug level in epithelial lining fluid to plasma in lung transplant recipient invasive aspergillosis patient at 150 mg, iv QD for 4 consecutive days measured after 24 hrs post last dose; format: ADME, organism-based; conditions: human
Homo sapiens [19] = assay: Hepatotoxicity in lung transplant recipient invasive aspergillosis patient assessed as total bilirubin level at 150 mg, iv QD for 4 consecutive days measured post last dose; format: toxicity, organism-based; conditions: in vivo
How it was run: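 Serum creatinine, AST, ALT and total bilirubin were recorded from routine clinical laboratory tests before enrolment and again after BAL, at a mean of 10.7 days after infusion.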

Homo sapiens [20] = assay: Hepatotoxicity in lung transplant recipient invasive aspergillosis patient assessed as serum ALT level at 150 mg, iv measured post last dose; conditions: in vivo
[21] = Drug level in lung transplant recipient invasive aspergillosis patient plasma at 150 mg, iv QD for 4 consecutive days measured after 8 hrs post last dose by HPLC; format: ADME, organism-based; conditions: human, read-out: Drug uptake; how it was run: as §2
[22] = Ratio of drug level in alveolar cell to plasma of lung transplant recipient invasive aspergillosis patient at 150 mg, iv QD for 4 consecutive days measured after 18 hrs post last dose; format: ADME, organism-based, Pneumocyte; conditions: human, alveolar cells / plasma
[23] = Ratio of drug level in alveolar cell to plasma of lung transplant recipient invasive aspergillosis patient at 150 mg, iv QD for 4 consecutive days measured after 8 hrs post last dose; format: ADME, organism-based, Pneumocyte; conditions: human, alveolar cells / plasma
[24] = Drug level in alveolar cells of lung transplant recipient invasive aspergillosis patient at 150 mg, iv QD for 4 consecutive days measured after 3 hrs post last dose by HPLC; format: ADME, organism-based, Pneumocyte; conditions: human, read-out: Drug uptake; how it was run: as §2
[25] = Drug level in alveolar cells of lung transplant recipient invasive aspergillosis patient at 150 mg, iv QD for 4 consecutive days measured after 24 hrs post last dose by HPLC; format: ADME, organism-based, Pneumocyte; conditions: human, read-out: Drug uptake; how it was run: as §2
[26] = Ratio of drug level in alveolar cell to plasma of lung transplant recipient invasive aspergillosis patient at 150 mg, iv QD for 4 consecutive days measured after 3 hrs post last dose; format: ADME, organism-based, Pneumocyte; conditions: human, alveolar cells / plasma

`CCCCCOc1ccc(-c2cc(-c3ccc(C(=O)N[C@H]4C[C@@H](O)[C@@H](O)NC(=O)[C@@H]5[C@@H](O)[C@@H](C)CN5C(=O)[C@H]([C@H](O)CC(N)=O)NC(=O)[C@H]([C@H](O)[C@@H](O)c5ccc(O)c(OS(=O)(=O)O)c5)NC(=O)[C@@H]5C[C@@H](O)CN5C(=O)[C@H]([C@@H](C)O)NC4=O)cc3)no2)cc1` [MICAFUNGIN] (X1-[Orn(4R-OH,5R-OH)]T[Hyp][hTyr(3S-OH,4S-OH,3'-OSO3H)][Gln(3R-OH)][Pro(3S-OH,4S-Me)]; lactam 1-C) showed a Ratio [1] of 3.2, a Ratio [2] of 1115 and a Cmax [3] of 4930 ng/mL. For the same molecule, the Kp at 3 h [4] was 0.01, the half-life [5] was 12.1 h and the concentration at 5 h [6] was 53300 ng/mL. It also gave a Tmax [7] of 17.9 h, a Kp at 5 h [8] of 0.61 and a Kp at 8 h [9] of 0.01. For the same molecule, the Tmax [10] was 4 h, the concentration at 3 h [11] was 40 ng/mL and the Ratio [12] was 13340. For the same molecule, the concentration at 18 h [13] was 80 ng/mL, the concentration at 5 h [14] was 5380 ng/mL and the concentration at 8 h [15] was 4860 ng/mL. For the same molecule, the concentration at 5 h [16] was 2840 ng/mL, the AUC(0-t) at 24 h [17] was 208 µg·h/mL and the Kp at 24 h [18] was 1.1. The Activity (Homo sapiens [19]) was 0.74 mg/dL, the Activity (Homo sapiens [20]) was 41.6 IU/L and the concentration at 8 h [21] was 3930 ng/mL. The Kp at 18 h [22] was 7.62, the Kp at 8 h [23] was 1.23 and the concentration at 3 h [24] was 7170 ng/mL. For the same molecule, the concentration at 24 h [25] was 9990 ng/mL and the Kp at 3 h [26] was 1.53.
